Results reported in ChEMBL document CHEMBL3297718, “Ultrasound-assisted one-pot four-component synthesis of novel 2-amino-3-cyanopyridine derivatives bearing 5-imidazopyrazole scaffold and their biological broadcast” (Eur J Med Chem, 2014).
Values after ≈ are worked out from the molar mass of the structure shown.

What was measured:
[1] = test system: Mycobacterium tuberculosis; experiment: Antitubercular activity against Mycobacterium tuberculosis H37Rv at 250 ug/ml; type: functional
[2] = test system: Vibrio cholerae; experiment: Antimicrobial activity against Vibrio cholerae MTCC 3906 by broth microdilution method; type: functional
[3] = test system: Bacillus subtilis; experiment: Antimicrobial activity against Bacillus subtilis MTCC 441 by broth microdilution method; type: functional
How it was run: (§1)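 Broth microdilution following NCCLS. Compounds were diluted in 2% DMSO in water. Fungi were grown in Sabouraud dextrose broth. Inoculum was set to 10⁸ CFU mL⁻¹ by turbidity. A primary serial-dilution screen was followed by a secondary set of lower dilutions for primary actives. Tubes were incubated at 37 °C, with growth noted at 24 and 48 h. MIC was the highest dilution preventing turbidity after spot subculture.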

[4] = test system: Clostridium tetani; experiment: Antimicrobial activity against Clostridium tetani MTCC 449 by broth microdilution method; type: functional
[5] = test system: Candida albicans; experiment: Antimicrobial activity against Candida albicans MTCC 227 by broth microdilution method; type: functional; how it was run: as §1
[6] = test system: Mycobacterium tuberculosis; experiment: Antitubercular activity against Mycobacterium tuberculosis H37Rv; type: functional
How it was run: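 M. tuberculosis H37Rv was grown on Lowenstein–Jensen medium with compound at a single concentration of 250, and compared against control tubes of medium alone with the organism. Results are given as % inhibition, and the concentration giving complete inhibition of colonies was taken as the active concentration.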

[7] = test system: Escherichia coli; experiment: Antimicrobial activity against Escherichia coli MTCC 443 by broth microdilution method; type: functional; how it was run: as §1
[8] = test system: Streptococcus pneumoniae; experiment: Antimicrobial activity against Streptococcus pneumoniae MTCC 1936 by broth microdilution method; type: functional
[9] = test system: Salmonella typhi; experiment: Antimicrobial activity against Salmonella typhi MTCC 98 by broth microdilution method; type: functional, Salmonella enterica subsp. enterica serovar Typhi; conditions: Salmonella enterica
[10] = Antioxidant activity assessed as ferric ion reducing activity using fe3+-TPTZ at 200 mg/ml measured as ascorbic acid per 100 g sample by FRAP assay; type: physicochemical
How it was run: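 FRAP assay, modified Benzie–Strain. Reagent combined TPTZ in 40 mM HCl, aqueous FeCl₃·6H₂O and acetate buffer at pH 3.6. Sample solution was mixed with 3 mL reagent and incubated 25 min at 37 °C. Fe(II)–TPTZ absorbance was read at 593 nm against an ascorbic acid standard. Results are given as ascorbic equivalents, mmol/100 g compound.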

[11] = test system: Aspergillus fumigatus; experiment: Antimicrobial activity against Aspergillus fumigatus MTCC 3008 by broth microdilution method; type: functional; how it was run: as §1

SMILES	inhibition at 250 µg/mL [1] [%]	MIC [2] [µg/mL]	MIC [3] [µg/mL]	MIC [4] [µg/mL]	MIC [5] [µg/mL]	MIC [6] [µg/mL]	MIC [7] [µg/mL]	MIC [8] [µg/mL]	MIC [9] [µg/mL]	Activity [10] [mmol]	MIC [11] [µg/mL]
COc1ccc(-c2cc(-c3c(C)nn(-c4ccccc4)c3-n3ccnc3)c(C#N)c(N)n2)cc1	94	200 (≈ 447 µM)	100 (≈ 223 µM)	200 (≈ 447 µM)	> 1000	62.5 (≈ 140 µM)	125 (≈ 279 µM)	125 (≈ 279 µM)	200 (≈ 447 µM)	400.22	1000 (≈ 2230 µM)
COc1ccc(-c2cc(-c3c(C)nn(-c4ccccc4)c3-n3cnc(C)c3)c(C#N)c(N)n2)cc1	56	62.5 (≈ 135 µM)	250 (≈ 542 µM)	250 (≈ 542 µM)	500 (≈ 1080 µM)		125 (≈ 271 µM)	100 (≈ 217 µM)	250 (≈ 542 µM)	178.82	1000 (≈ 2170 µM)
Cc1nn(-c2ccccc2)c(-n2ccnc2)c1-c1cc(-c2ccco2)nc(N)c1C#N	96	100 (≈ 245 µM)	100 (≈ 245 µM)	150 (≈ 368 µM)	500 (≈ 1230 µM)	25 (≈ 61.4 µM)	250 (≈ 614 µM)	100 (≈ 245 µM)	100 (≈ 245 µM)	456.32	> 1000
Cc1cn(-c2c(-c3cc(-c4ccco4)nc(N)c3C#N)c(C)nn2-c2ccccc2)cn1	92	200 (≈ 475 µM)	500 (≈ 1190 µM)	500 (≈ 1190 µM)	> 1000	100 (≈ 237 µM)	250 (≈ 593 µM)	250 (≈ 593 µM)	200 (≈ 475 µM)	397.24	> 1000
Cc1nn(-c2ccccc2)c(-n2ccnc2)c1-c1cc(-c2cccs2)nc(N)c1C#N	41	62.5 (≈ 148 µM)	200 (≈ 472 µM)	200 (≈ 472 µM)	> 1000		500 (≈ 1180 µM)	100 (≈ 236 µM)	500 (≈ 1180 µM)	205.48	500 (≈ 1180 µM)
Cc1cn(-c2c(-c3cc(-c4cccs4)nc(N)c3C#N)c(C)nn2-c2ccccc2)cn1	23	100 (≈ 229 µM)	500 (≈ 1140 µM)	500 (≈ 1140 µM)	> 1000		250 (≈ 571 µM)	100 (≈ 229 µM)	250 (≈ 571 µM)	422.3	> 1000
Cc1nn(-c2ccccc2)c(-n2ccnc2)c1-c1cc(-c2cc3ccccc3oc2=O)nc(N)c1C#N			500 (≈ 1030 µM)		500 (≈ 1030 µM)		200 (≈ 412 µM)	100 (≈ 206 µM)		401.22	1000 (≈ 2060 µM)
Cc1cn(-c2c(-c3cc(-c4cc5ccccc5oc4=O)nc(N)c3C#N)c(C)nn2-c2ccccc2)cn1			200 (≈ 400 µM)		250 (≈ 500 µM)		250 (≈ 500 µM)	100 (≈ 200 µM)		433.44	500 (≈ 1000 µM)
Cc1cn(-c2c(-c3cc(-c4ccc5c(c4)OC(C)(C)O5)nc(N)c3C#N)c(C)nn2-c2ccccc2)cn1	78	500 (≈ 993 µM)	250 (≈ 496 µM)	500 (≈ 993 µM)	1000 (≈ 1990 µM)		125 (≈ 248 µM)	500 (≈ 993 µM)	62.5 (≈ 124 µM)	384.91	1000 (≈ 1990 µM)
CC1(C)S[C@@H]2[C@H](NC(=O)[C@H](N)c3ccccc3)C(=O)N2[C@H]1C(=O)O [AMPICILLIN]		100 (≈ 286 µM)	250 (≈ 715 µM)	250 (≈ 715 µM)			100 (≈ 286 µM)	100 (≈ 286 µM)	100 (≈ 286 µM)		
COC1=CC(=O)C[C@@H](C)[C@]12Oc1c(Cl)c(OC)cc(OC)c1C2=O [GRISEOFULVIN]					500 (≈ 1420 µM)						100 (≈ 283 µM)
NNC(=O)c1ccncc1 [ISONIAZID]						0.2 (≈ 1.46 µM)					
CO[C@H]1/C=C/O[C@@]2(C)Oc3c(C)c(O)c4c(O)c(c(/C=N/N5CCN(C)CC5)c(O)c4c3C2=O)NC(=O)/C(C)=C\C=C\[C@H](C)[C@H](O)[C@@H](C)[C@@H](O)[C@@H](C)[C@H](OC(C)=O)[C@@H]1C [RIFAMPIN]	98					0.15 (≈ 0.182 µM)					
